Consider 23 compounds from ChEMBL document CHEMBL1139526, “Synthesis, antiviral activity, and mechanism of drug resistance of D- and L-2',3'-didehydro-2',3'-dideoxy-2'-fluorocarbocyclic nucleosides” (J Med Chem, 2005).

Experiment [1] has as its system PBMC. Put plainly: In vitro effective concentration against HIV-1 in human peripheral blood mononuclear cells. The class given is functional, cell-based. The essentials: (§1)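 HIV-1 LAI was the reference virus. Human PBM cells were infected in bulk for 1 h at 100 TCID50/1 × 10⁷ cells (flask) or 200 TCID50/6 × 10⁵ cells/well. Cells went into 10-fold serial compound dilutions in RPMI-1640 with 16% FBS, DEAE-dextran and IL-2, 5 days at 37 °C. Read-out was supernatant RT activity ([³H]TTP, poly(rA)·oligo(dT)). EC50 was taken by the median effect method.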

Experiment [2] has as its system PBMC. Kind of experiment: In vitro effective concentration against HBV in human peripheral blood mononuclear cells. The class given is functional, cell-based.
The subject of experiment [3] is CCRF-CEM. Kind of experiment: Inhibitory concentration against CEM cell line. The class given is functional, cell-based. As to conditions: Homo sapiens. In outline: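 CEM T-lymphoblastoid cells in log phase, 2.5 × 10³ cells/well, were exposed to 10-fold serial dilutions for 4 days at 37 °C and 5% CO₂. MTT was added overnight, then solubilized, with absorbance read at 570 nm. IC50 was taken from median-effect analysis.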

Experiment [4] has as its system PBMC. Kind of experiment: Inhibitory concentration was determined against PHA stimulated human peripheral blood mononuclear cells. The class given is functional, cell-based. In outline:
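Uninfected PHA-stimulated PBM cells from healthy HIV/HBV-seronegative donors were isolated by Ficoll-Hypaque and seeded at 5 × 10⁴ cells/well. Cells were incubated 5 days at 37 °C with 10-fold serial dilutions. Read-out was MTT reduction at 570 nm after overnight dye and solubilization. IC50 was taken by median-effect analysis.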

Experiment [5] concerns Vero. Put plainly: Inhibitory concentration against uninfected Vero cells. To be noted: Chlorocebus sabaeus. The class given is functional, cell-based. In outline:
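Uninfected Vero cells in log phase, 5 × 10³ cells/well, were exposed to 10-fold serial drug dilutions for 3 days at 37 °C. Viability was read by MTT overnight, solubilized, at 570 nm. IC50 came from the median effect method.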

Experiment [6] concerns PBMC. Put plainly: Effective concentration to inhibit HIV-1 activity in human peripheral blood mononuclear cells. The class given is functional, cell-based. In outline: as §1
The subject of experiment [7] is PBMC. Put plainly: (§2) In vitro effective concentration against […] wild type HIV-1 in human peripheral blood mononuclear cells. The class given is functional, cell-based. In outline:
(§3)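 Molecular clones were used: wild-type HIV-1 xxBru and lamivudine-resistant HIV-1 M184Vpitt. Human PBM cells were infected in bulk for 1 h, then cultured in 10-fold serial compound dilutions with IL-2 for 5 days at 37 °C. Pelleted supernatant virus was assayed for RT activity, 2 h at 37 °C with [³H]TTP. EC50/EC90 came from median-effect analysis. Fold increase is M184V EC50 over xxBRU EC50.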

Experiment [8] deals with PBMC. The experiment is described as §2. The class given is functional. In outline:
as §3

For experiment [9], the system named is MT4. Kind of experiment: In vitro effective concentration against HIV-1 in MT-4 cells. The class given is functional, cell-based. To be noted: Homo sapiens.
For experiment [10], the system named is PBMC. Kind of experiment: In vitro effective concentration against Lamivudine resistant HIV-1 mutant M184V in human peripheral blood mononuclear cells. The class given is functional.
In experiment [11] the test system is PBMC.
The test system of experiment [12] is PBMC. Put plainly: Fold increase in ratio of EC50 against HIV-1 M184V to that of EC50 against HIV-1wild type. The class given is functional, Homo sapiens. In outline: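 PHA-stimulated human PBM cells infected in bulk for 1 h with the molecular clones HIV-1 xxBru (wild type) or M184Vpitt, then added to 10-fold serial drug dilutions. Cultured 5 days at 37 °C. Supernatant virus was pelleted and its RT activity measured by [3H]TTP incorporation on poly(rA)·oligo(dT). EC50 by the median effect method; fold increase = EC50 M184V / EC50 xxBru.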

By EC50 is commonly meant the midpoint of the concentration-response curve. As to `Nc1nc(=O)n([C@@H]2O[C@H](CO)C=C2F)cc1F`, the values for the EC50 in experiment [1] and in experiment [2] were 0.17 µM and 0.22 µM, respectively.

The IC50 is the midpoint of a concentration-inhibition curve. Regarding `Nc1ccn([C@H]2C[C@@H](CO)C=C2F)c(=O)n1`, the IC50 in experiment [3], in [4] and in [5] was over 100 µM throughout. Besides, the EC50 in experiment [6] was 37.7 µM.

On to `O=c1ccn([C@@H]2C[C@H](CO)C=C2F)c(=O)[nH]1`, for which the IC50 in [3], in experiment [4] and in experiment [5] was over 100 µM each time. Moreover, the EC50 in experiment [6] is over 100 µM.

As a reminder, the EC90 is the point of the concentration-response curve where the effect stands at 90%. The low end stands for an effect from little substance, the high end for a need for much substance. As for `Nc1ccn([C@@H]2CS[C@H](CO)O2)c(=O)n1` [LAMIVUDINE], a half-maximal response in experiment [7] (EC50) required 0.027 µM. The compound further registered a 90% effect concentration (EC90) in [8] of 0.25 µM.

`Nc1nc(=O)n([C@H]2C=C(F)C(CO)O2)cc1F` (single isomer, unassigned) came in with an EC50 in experiment [1] of 0.82 µM.

For `Nc1ncnc2c1ncn2[C@H]1C=C(F)C(CO)O1` (single isomer, unassigned), a half-maximal response in experiment [1] (EC50) required 4.4 µM.

On to `OC[C@@H]1C=C(F)[C@H](n2cnc3c(O)ncnc32)C1`, for which the IC50 in experiment [3], in experiment [4] and in [5] was over 100 µM throughout. The compound also registered an EC50 in [6] of over 100 µM.

`Cc1cn([C@H]2C[C@H](N=[N+]=[N-])[C@@H](CO)O2)c(=O)[nH]c1=O` [ZIDOVUDINE]: the IC50 in experiment [4] was over 100 µM. The compound also displayed an EC50 in experiment [6] of 0.0018 µM.

Regarding `Nc1nc(O)c2ncn([C@H]3C[C@@H](CO)C=C3F)c2n1`, the IC50 in experiment [3], in experiment [4] and in [5] was over 100 µM in each case. The EC50 in [6] is over 100 µM.

Regarding `Cc1cn([C@@H]2C[C@H](CO)C=C2F)c(=O)[nH]c1=O`, the IC50 in [3], in experiment [4] and in experiment [5] was over 100 µM throughout. In experiment [6], the EC50 is over 100 µM.

Regarding `Nc1ccn([C@@H]2C[C@H](CO)C=C2F)c(=O)n1`, the IC50 in experiment [3], in [4] and in [5] was over 100 µM each time. In experiment [6], this compound returned an EC50 of over 100 µM.

Turning to `O=c1ccn([C@H]2C[C@@H](CO)C=C2F)c(=O)[nH]1`, the IC50 in [3], in experiment [4] and in experiment [5] was over 100 µM throughout. In [6], this compound registered an EC50 of over 100 µM.

Turning to `Nc1nc(=O)n([C@H]2C=C(F)[C@@H](CO)S2)cc1F`, the EC50 in experiment [1] turned out to be 0.15 µM.

The compound `Nc1nc2c(ncn2[C@H]2C=C[C@@H](CO)C2)c(=O)[nH]1` [CARBOVIR] had an EC50 in [1] of 0.55 µM. 4.6 µM corresponded to half-maximal inhibition in experiment [9] (IC50).

Turning to `Nc1nc(O)c2ncn([C@@H]3C[C@H](CO)C=C3F)c2n1`, the IC50 in [3], in [4] and in [5] was over 100 µM throughout. Also, the EC50 in experiment [1] and in experiment [6] was 37.8 µM throughout.

Turning to `Nc1ccn([C@H]2C=C(F)[C@@H](CO)S2)c(=O)n1`, the EC50 in [1] amounted to 0.12 µM.

Turning to `Nc1ncnc2c1ncn2[C@@H]1C[C@H](CO)C=C1F`, the IC50 in experiment [3], in experiment [4] and in [5] was over 100 µM throughout. Moreover, the EC50 in experiment [1] and in experiment [6] was 72.8 µM in each case.

`Nc1ccn([C@@H]2S[C@H](CO)C=C2F)c(=O)n1` gave an EC50 in experiment [1] of 1.3 µM.

For `Nc1ccn([C@@H]2O[C@H](CO)C=C2F)c(=O)n1`, the EC50 in experiment [1] was 0.51 µM; in experiment [2] it was 0.8 µM.

For `OC[C@H]1C=C(F)[C@@H](n2cnc3c(O)ncnc32)C1`, the IC50 is 91.3 µM in experiment [3], over 100 µM in [4] and over 100 µM in experiment [5]. The same compound displayed an EC50 in experiment [6] of over 100 µM.

`Cc1cn([C@H]2C[C@@H](CO)C=C2F)c(=O)[nH]c1=O`: the IC50 in experiment [3], in [4] and in experiment [5] was over 100 µM each time. For the same compound, the EC50 in experiment [6] was over 100 µM.

On to `Nc1ncnc2c1ncn2[C@@H]1O[C@H](CO)C=C1F`, for which the EC50 in experiment [1] is 1.5 µM; in experiment [2] it was 1.7 µM.

For the compound `Nc1ncnc2c1ncn2[C@H]1C[C@@H](CO)C=C1F`, the concentration giving a half-maximal response (EC50) in experiment [7] came to 0.77 µM; in experiment [11] it was 75.3 µM; in experiment [6] it was 0.77 µM. The IC50 in experiment [3], in experiment [4] and in experiment [5] was over 100 µM in each case. For the same compound, the EC90 was 8.34 µM in experiment [8] and over 100 µM in experiment [10]. In addition, the Fold increase in experiment [12] amounted to 98.
